Screens as filed in PubChem BioAssay.
Most compounds without a hit are left out; they make up all but 1.9% or so of the library.
FAS TE block: inhibitors of human fatty acid synthase thioesterase domain; P49327; recombinant FAS-TE, OMFH fluorogenic substrate, fluorescence endpoint; inhibition, % at 15 µM; 0.67% of 360,000 active; AID 602261;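 active = compounds whose normalised, plate-corrected inhibition of enzyme fluorescence in the single-dose primary screen is 50% or more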
SENP1 inh: SENP1 (human) catalytic domain inhibition. inhibition, % at 10 µM. 0.21% of 360,000 active. recombinant SENP1 catalytic domain, CyPet-SUMO1-YPet FRET cleavage. AID 624204. Q9P0U3;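 active = inhibition at least 30% at 10 µM, raw YFP signal under a set limit, fluorescence ratio 0.5 to 1.5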
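Compound: 10 µM single point, 0.5% DMSO; Test system: hSENP1 catalytic domain, recombinant; Timing: 50 min reaction at room temperature; Technique: FRET, CFP and YFP emission; Control set: no-enzyme wells low, DMSO-plus-enzyme wells high control.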
ADAM17 inh: inhibitors of human ADAM17; P78536; recombinant ADAM17, EDANS/DABCYL FRET peptide cleavage; inhibition, % at 6.95 µM; 0.83% of 370,000 active;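 active = inhibition above the mean of compounds lying between control limits plus 3 SD, set per campaign, cut at about 8.5% in these data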
ADAM10 inh: ADAM10 inhibition, QFRET primary screen. O14672. 0.62% of 370,000 active. AID 720582. recombinant ADAM10, EDANS/DABCYL FRET peptide cleavage, 3 h. inhibition, % at 7 µM;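 active = inhibition above a per-campaign cutoff equal to the mean of compounds falling between control-based bounds plus 3 SD, cut at about 20% in these data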
ADAM10 counter: inhibits human ADAM10 in ADAM17 exosite counter-screen; shares compounds with ADAM17 inh; recombinant ADAM10, EDANS/DABCYL FRET peptide cleavage, 3 h; inhibition, % at 6.95 µM; 47% of 2,900 active; AID 743256;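 active = mean inhibition over the triplicate runs exceeds the activity threshold set in the earlier primary screen, cut at about 20% in these data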
ADAM17 confirm: human ADAM17 inhibition, confirmation | shares compounds with ADAM17 inh | recombinant ADAM17, EDANS/DABCYL QFRET peptide cleavage | inhibition, % at 6.95 µM | 65% of 2,900 active | AID 743257;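 active = mean inhibition across replicates above the hit cutoff set in the primary screen, cut at about 8.5% in these data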
Each line names hits and unclear results; the compound was inactive in the other large screens (follow-up assays come after a bar, where shown).

NS(=O)(=O)c1ccc(NC(=O)N[C@@H](Cc2ccccc2)C(=O)O)cc1	ADAM17 inh 9.8 | ADAM10 counter inactive | ADAM17 confirm inactive
O=C1OC(Cc2ccccc2)(c2ccccc2)c2ccccc21 (configuration not stated)	ADAM17 inh 11 | ADAM10 counter inactive | ADAM17 confirm inactive
CC1(c2nnc(-c3cccc(Cl)c3)o2)CC(c2ccc(F)cc2)=NO1 (configuration not stated)	ADAM17 inh 11 | ADAM10 counter inactive | ADAM17 confirm inactive
C[C@H]1CN([C@@H](C)CO)C(=O)Cc2cc(NC(=O)CCC(F)(F)F)ccc2O[C@H]1CN(C)S(C)(=O)=O	none
O=C(Nc1cccc(S(=O)(=O)C(F)F)c1)c1ccc(S(=O)(=O)N2CCOCC2)cc1	ADAM17 inh 11 | ADAM10 counter inactive | ADAM17 confirm 9.6
CCOC(=O)C(=O)Cc1nc(OCc2ccccc2)cc(OCc2ccccc2)n1	none
Cc1cccc(C)c1NC(=O)C1(C)CSCC(=O)N1CCc1c[nH]c2ccccc12 (configuration not stated)	ADAM17 inh 10.9 (no result: FAS TE block) | ADAM10 counter inactive | ADAM17 confirm inactive
COC(=O)c1cc(=O)cc(C(=O)OC)o1	ADAM17 inh 8.7 | ADAM10 counter inactive | ADAM17 confirm inactive
COC(=O)[C@H](CC(C)C)N(CCc1cn(Cc2ccccc2)nn1)S(=O)(=O)c1ccccc1Br	ADAM17 inh 8.7 (no result: FAS TE block, SENP1 inh) | ADAM10 counter inactive | ADAM17 confirm 12
COc1ccc(CNS(=O)(=O)/C=C/c2ccc(OC)cc2CNC(=O)OC(C)(C)C)cc1	ADAM17 inh 9.4 (no result: FAS TE block, SENP1 inh) | ADAM10 counter 23.5 | ADAM17 confirm 9.7
CN(CC(=O)Nc1ccc(S(=O)(=O)N2CCCC2)cc1)Cc1cccc(Cl)c1Cl	ADAM17 inh 10 | ADAM10 counter inactive | ADAM17 confirm inactive
COc1cc(C=Nn2c(-c3ccccc3F)n[nH]c2=S)ccc1OCc1ccccc1	none (no result: FAS TE block, SENP1 inh)
Cc1nc2ccc([N+](=O)[O-])cc2c(=O)n1Cc1cccc(Br)c1	none
CCCCCC[C@@H](CC)CN(C(=O)Oc1ccccc1)c1ccccc1	none (no result: FAS TE block, SENP1 inh)
Cn1c(=O)c2[nH]c(N=NN3CCCCC3)nc2n(C)c1=O	none
CCCCNC(=O)CSc1nc2ccc(Nc3nc(N4CCOCC4)nc(N4CCOCC4)n3)cc2s1	none
COc1ccc(C(O)c2ncc(-c3cccc(C(F)(F)F)c3)[nH]2)cc1F (configuration not stated)	none
Cc1nc(N)nc(N)c1-c1ccc(Cl)c(Cl)c1	none
COc1ccc(NC(=O)CCC(=O)c2ccc(C(C)C)cc2)cc1	none
CN1Cc2nnn(CC3CCCCC3)c2-c2ccccc2S1(=O)=O	none (no result: FAS TE block, SENP1 inh)
CCC[C@H](/C=C/C(=O)OC(C)(C)C)Sc1ccc(OC)cc1	none (no result: FAS TE block, SENP1 inh)
COc1ccc(OC)c(C2C(C(N)=O)=C(C)Nc3nc(-c4cccc(Cl)c4)nn32)c1 (configuration not stated)	ADAM17 inh 9.3 | ADAM10 counter inactive | ADAM17 confirm inactive
O=C(Nc1ccc2c(c1)Cc1ccccc1-2)NC1CCCCN(Cc2cccc(Cl)c2)C1=O (configuration not stated)	none (no result: FAS TE block, SENP1 inh)
CCCCN(Cc1ccccc1)S(=O)(=O)c1cc2c(cc1Br)CC(C)N2C(C)=O (configuration not stated)	ADAM17 inh 11 | ADAM10 counter inactive | ADAM17 confirm 12
N#CC(C#N)=C1C=C2C=C(N3CCCCCC3)CCC2CC1 (configuration not stated)	ADAM17 inh 9.7 | ADAM10 counter inactive | ADAM17 confirm inactive
O=C(NC1CCCN(CCc2ccccc2)C1)c1c[nH]c2ccccc12 (configuration not stated)	none
Cc1ccccc1OCc1n[nH]c(=S)n1-c1cccc(Cl)c1	none
Cc1ccc(-c2c(C(=O)NC3CCCC3)oc(=O)c3ccccc23)cc1	none (no result: FAS TE block, SENP1 inh)
Cc1ccc(S(=O)(=O)N2CCOC2CNC(=O)C(=O)NCCCc2ccccc2)cc1 (configuration not stated)	ADAM17 inh 9.3 | ADAM10 counter 21.9 | ADAM17 confirm 21.0
Cc1cc2c(cc1S(=O)(=O)Nc1ccc(F)cc1)n(C)c(=O)c(=O)n2C	none
